Laboratory results as given in ChEMBL document CHEMBL3232862, “Optimization of chemical functionalities of indole-2-carboxamides to improve allosteric parameters for the cannabinoid receptor 1 (CB1)” (J Med Chem, 2014).
The source made the active and inactive calls. The calls are words filed in the database; no cut-off is given here.

Experiments:
[1] = target: Cannabinoid receptor 1 (Homo sapiens) (UniProt P21554); test: Displacement of [3H]CP55940 from cannabinoid CB1 receptor (unknown origin) expressed in HEK293 cells after 60 mins by liquid scintillation counting; assay type: cell-based
How it was run: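 Membranes from HEK293 cells transiently transfected with CB1 (calcium phosphate), harvested 24 h post-transfection. […] At least nine test concentrations, 100 pM–100 μM. Nonspecific binding defined with 1 μM unlabeled CP55,940. Bound ligand kept below 10%. Filtration on GF/C. Duplicates, ≥3 independent experiments. KB and α obtained by nonlinear regression using the allosteric ternary complex model.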

[2] = target: Cannabinoid receptor 1 (Homo sapiens) (UniProt P21554); test: Positive allosteric modulation of cannabinoid CB1 receptor (unknown origin) expressed in HEK293 cells assessed as induction of ERK1/2 phosphorylation by Western blot analysis in absence of siRNA targeting beta-arrestin 1; assay type: cell-based
How it was run: (§1)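 HEK293 cells were lipofectamine-transfected with CB1, with or without β-arrestin 1 siRNA (2.6 μg) or a nonsilencing control. After 24 h they were serum-starved for 18 h, with optional PTX at 5 ng/mL for 16 h at 37 °C. Cells were exposed 5 min to modulator (0–10 μM) plus 0.2 μM CP55,940 and lysed. 12 μg protein was run on 10% SDS-PAGE and immunoblotted for phospho-p44/42 and total p44/42.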

[3] = target: Cannabinoid receptor 1 (Homo sapiens) (UniProt P21554); test: Allosteric modulation of cannabinoid CB1 receptor (unknown origin) expressed in HEK293 cells assessed as inhibition of CP55940-induced [35S]GTPgammaS binding after 60 mins by liquid scintillation counting; assay type: functional, cell-based
How it was run: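 Membranes from HEK293 cells transiently expressing CB1 (calcium phosphate transfection, harvested 24 h) were used at 7.5 μg per assay. They were incubated 60 min at 30 °C in Tris pH 7.4, MgCl2, EGTA and NaCl with 0.1 nM [35S]GTPγS, 10 μM GDP, 0.1% BSA and CP55,940 (100 pM–100 μM), with or without modulator. Nonspecific binding was taken with 10 μM GTPγS. Read-out was filtration and scintillation counting, duplicates, ≥3 experiments.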

[4] = target: Cannabinoid receptor 1 (Homo sapiens) (UniProt P21554); test: Positive allosteric modulation of cannabinoid CB1 receptor (unknown origin) expressed in HEK293 cells assessed as effect on ERK1/2 phosphorylation at 5 uM by Western blot analysis in absence of siRNA targeting beta-arrestin 1; assay type: cell-based; how it was run: as §1
[5] = target: Cannabinoid receptor 1 (Homo sapiens) (UniProt P21554); test: Positive allosteric modulation of cannabinoid CB1 receptor (unknown origin) expressed in HEK293 cells assessed as induction of ERK1/2 phosphorylation by Western blot analysis in presence of siRNA targeting beta-arrestin 1; assay type: cell-based; how it was run: as §1
[6] = target: Cannabinoid receptor 1 (Homo sapiens) (UniProt P21554); test: Positive allosteric modulation of cannabinoid CB1 receptor (unknown origin) expressed in HEK293 cells assessed as induction of ERK1/2 phosphorylation at 0.05 to 10 uM in presence of CP55940 for 5 mins and pre-treated with PTX for 16 hrs by Western blot analysis; assay type: cell-based; how it was run: as §1

Sequence of Cannabinoid receptor 1 (Homo sapiens) (P21554 whole entry): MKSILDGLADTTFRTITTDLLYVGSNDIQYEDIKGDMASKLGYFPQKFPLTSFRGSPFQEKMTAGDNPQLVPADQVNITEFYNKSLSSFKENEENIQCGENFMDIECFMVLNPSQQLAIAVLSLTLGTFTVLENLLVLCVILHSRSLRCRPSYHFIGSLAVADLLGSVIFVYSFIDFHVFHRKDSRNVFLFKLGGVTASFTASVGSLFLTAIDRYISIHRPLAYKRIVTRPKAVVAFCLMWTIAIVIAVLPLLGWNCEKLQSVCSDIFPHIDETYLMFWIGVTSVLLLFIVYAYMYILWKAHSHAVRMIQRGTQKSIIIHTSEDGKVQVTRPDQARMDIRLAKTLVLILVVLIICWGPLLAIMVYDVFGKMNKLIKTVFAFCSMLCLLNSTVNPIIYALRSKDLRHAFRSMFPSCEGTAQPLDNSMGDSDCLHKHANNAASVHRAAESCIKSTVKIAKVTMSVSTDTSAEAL

Compound	Kb [1]	inhibition [2]	inhibition [3]	Activity [4]	inhibition [5]	Activity [6]
CCc1c(C(=O)NCCc2ccc(N(C)C)cc2)[nH]c2cc(Cl)ccc12	3670 nM	–	–	–	–	–
CCCCCCc1c(C(=O)NCCc2ccc(N(C)C)cc2)[nH]c2ccc(Cl)cc12	89.1 nM	Dose-dependent effect	Dose-dependent effect	Active	inactive	Active
CCc1c(C(=O)NCCc2ccc(N(C)C)cc2)[nH]c2cc(F)ccc12	1580 nM	–	–	–	–	–
CCCc1c(C(=O)NCCc2ccc(N3CCCCC3)cc2)[nH]c2ccc(Cl)cc12	1750 nM	–	–	–	–	–
CCCc1c(C(=O)NCCc2ccc(N(C)C)cc2)[nH]c2ccc(Cl)cc12	259 nM	Dose-dependent effect	Dose-dependent effect	Active	inactive	–
CCCCc1c(C(=O)NCCc2ccc(N(C)C)cc2)[nH]c2ccc(Cl)cc12	209 nM	–	–	–	–	–
